In ChEMBL document CHEMBL4152384, “Pyrtriazoles, a Novel Class of Store-Operated Calcium Entry Modulators: Discovery, Biological Profiling, and in Vivo Proof-of-Concept Efficacy in Acute Pancreatitis” (J Med Chem, 2018):
Active and inactive are the calls of the source. No cut-off for these calls is given here.

How the values were obtained:
[1] = target: Short transient receptor potential channel 1 & 3/Stromal interaction molecule 1/Calcium release-activated calcium channel protein 1 (Homo sapiens) (UniProt Q96D31+Q13507+Q13586+P48995); experiment: (§1) Modulation of TRPC1/TRPC3/STIM1/Orai1 in HEK cells assessed as induction of store-operated calcium entry by measuring residual activity at 10 uM preincubated for 30 mins followed by tBhQ-mediated Ca2+ depletion and Ca2+ re-addition to extracellular solution measured for 600 secs by Fluo-4 AM-based fluorometric assay relative to control; assay type: cell-based
[2] = target: Short transient receptor potential channel 1 & 3/Stromal interaction molecule 1/Calcium release-activated calcium channel protein 1 (Homo sapiens, UniProt P48995+Q13507+Q13586+Q96D31); experiment: as §1, with “activity” for “activity at 10 uM”; assay type: cell-based
[3] = Cytotoxicity against HEK cells assessed as cell viability at 10 uM by MTT assay relative to control; assay type: cell-based; settings: human, read-out: Activity
Method in brief: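 Hek cells treated 24 h with compound at 10 μM; viability determined by MTT assay.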

[4] = target: Transient receptor potential cation channel subfamily V member 1 (Homo sapiens) (UniProt Q8NER1); experiment: Antagonist activity at TRPV1 (unknown origin) expressed in HEK cells assessed as inhibition of capsaicin-induced calcium increase at 10 uM by fura-2-based assay; assay type: cell-based
Method in brief: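 TRPV1-overexpressing Hek cells; calcium rise evoked by capsaicin (100 nM), test compounds at 10 μM; peak amplitude read out; mean ± SEM of 600 cells from 30 plates on four separate experimental days.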

[5] = target: Transient receptor potential cation channel subfamily M member 8 (Homo sapiens) (UniProt Q7Z2W7); experiment: Antagonist activity at TRPM8 (unknown origin) expressed in HEK cells assessed as inhibition of menthol -mediated calcium increase at 10 uM by fura-2-based assay; assay type: cell-based
Method in brief: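 TRPM8-overexpressing Hek cells; calcium rise evoked by menthol (100 μM), test compounds at 10 μM; peak amplitude read out; mean ± SEM of 600 cells from 30 plates on four separate experimental days.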

[6] = Metabolic stability in CD1 mouse plasma assessed as residual compound level at 50 uM after 30 mins by LC-UV analysis; assay type: ADME, cell-free; settings: read-out: Stability
Method in brief: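 Compounds incubated in mouse plasma for 30 min; percentage of residual substrate determined.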

[7] = Drug metabolism in CD1 mouse liver microsomes assessed as ester group hydrolysis at 50 uM after 60 mins in presence of NADPH/UDPGA; assay type: ADME, microsome; settings: 1 h
[8] = Drug metabolism in CD1 mouse liver microsomes assessed as ester group hydrolysis at 50 uM after 60 mins in absence of NADPH/UDPGA; assay type: ADME, microsome; settings: 1 h
[9] = Metabolic stability in CD1 mouse liver S9 fraction assessed as residual compound level at 50 uM after 1 hr; assay type: ADME, subcellular; settings: read-out: Stability
Method in brief: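 Hydrolytic stability measured in mouse liver S9 fraction; residual substrate quantified after 1 h incubation.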

Mus musculus [10] = experiment: Acute toxicity in CD1 mouse assessed as mortality at 40 mg/kg, ip administered as single dose for 14 days; assay type: organism-based; settings: in vivo, 336 h
Mus musculus [11] = experiment: Acute toxicity in CD1 mouse assessed as effect on body weight at 40 mg/kg, ip administered as single dose for 14 days; assay type: organism-based; settings: in vivo, 336 h
Mus musculus [12] = experiment: Acute toxicity in CD1 mouse assessed as signs of distress at 40 mg/kg, ip administered as single dose for 14 days; assay type: organism-based; settings: in vivo, 336 h
Mus musculus [13] = experiment: Acute toxicity in CD1 mouse assessed as histological alterations in brain at 40 mg/kg, ip administered as single dose for 14 days; assay type: organism-based; settings: in vivo, 336 h
Mus musculus [14] = experiment: Acute toxicity in CD1 mouse assessed as histological alterations in heart at 40 mg/kg, ip administered as single dose for 14 days; assay type: organism-based; settings: in vivo, 336 h
Mus musculus [15] = experiment: Acute toxicity in CD1 mouse assessed as histological alterations in liver at 40 mg/kg, ip administered as single dose for 14 days; assay type: organism-based; settings: in vivo, 336 h
Mus musculus [16] = experiment: Acute toxicity in CD1 mouse assessed as histological alterations in lung at 40 mg/kg, ip administered as single dose for 14 days; assay type: organism-based; settings: in vivo, 336 h
Mus musculus [17] = experiment: Acute toxicity in CD1 mouse assessed as histological alterations in kidney at 40 mg/kg, ip administered as single dose for 14 days; assay type: organism-based; settings: in vivo, 336 h
Mus musculus [18] = experiment: Acute toxicity in CD1 mouse assessed as histological alterations in stomach at 40 mg/kg, ip administered as single dose for 14 days; assay type: organism-based; settings: in vivo, 336 h
[19] = Clearance in ip dosed CD1 mouse by LC-ESI-MS analysis; assay type: ADME, organism-based; settings: in vivo
[20] = Half life in ip dosed CD1 mouse by LC-ESI-MS analysis; assay type: ADME, organism-based; settings: in vivo
Mus musculus [21] = experiment: Volume of distribution in ip dosed CD1 mouse by LC-ESI-MS analysis; assay type: ADME, organism-based; settings: in vivo
[22] = Cmax in ip dosed CD1 mouse after 1 hr by LC-ESI-MS analysis; assay type: ADME, organism-based; set-up: route intraperitoneal; settings: in vivo
[23] = Plasma concentration in ip dosed CD1 mouse by LC-ESI-MS analysis; assay type: ADME, organism-based; settings: in vivo
Mus musculus [24] = experiment: Protection against cerulein-induced pancreatitis in CD1 mouse assessed as reduction in pancreatic edema at 40 mg/kg, ip administered at 30 and 150 mins post first cerulein addition by hematoxylin and eosin staining based microscopy; assay type: functional, organism-based
Mus musculus [25] = experiment: Protection against cerulein-induced pancreatitis in CD1 mouse assessed as reduction in pancreatic inflammation at 40 mg/kg, ip administered at 30 and 150 mins post first cerulein addition by hematoxylin and eosin staining based microscopy; assay type: functional, organism-based
Mus musculus [26] = experiment: Protection against cerulein-induced pancreatitis in CD1 mouse assessed as reduction in neutrophil infiltration at 40 mg/kg, ip administered at 30 and 150 mins post first cerulein addition by myeloperoxidase staining based spectrophotometry; assay type: functional, organism-based
[27] = Drug metabolism in CD1 mouse liver microsomes assessed as 1-(4-(4-(3-Carboxyphenyl)-1H-1,2,3-triazol-1-yl)phenyl)-5-(trifluoromethyl)-1H-pyrazole-4-carboxylic Acid metabolite formation at 50 uM after 60 mins by mass spectroscopic analysis; assay type: ADME, microsome
Mus musculus [28] = experiment: Acute toxicity in CD1 mouse assessed as histological alterations in ileum at 40 mg/kg, ip administered as single dose for 14 days; assay type: organism-based; settings: in vivo, 336 h
[29] = Drug metabolism in CD1 mouse liver microsomes assessed as 3-(1-(4-(4-((Pentan-2-yloxy)carbonyl)-5-(trifluoromethyl)-1H-pyrazol-1-yl)-phenyl)-1H-1,2,3-triazol-4-yl)benzoic Acid metabolite formation at 50 uM after 60 mins by mass spectroscopic analysis; assay type: ADME, microsome
[30] = test system: voltage-gated calcium channel (Mus musculus); experiment: Antagonist activity at voltage-gated calcium channels in C57/BL6 mouse cerebellar granule cells assessed as inhibition of KCl-induced voltage dependent calcium entry at 10 uM by fura-2-based assay
[31] = test system: voltage-gated calcium channel (Mus musculus); experiment: as above; remark: listed apart in the source

Sequence of Short transient receptor potential channel 1 & 3/Stromal interaction molecule 1/Calcium release-activated calcium channel protein 1 (Homo sapiens) (P48995 whole entry partner): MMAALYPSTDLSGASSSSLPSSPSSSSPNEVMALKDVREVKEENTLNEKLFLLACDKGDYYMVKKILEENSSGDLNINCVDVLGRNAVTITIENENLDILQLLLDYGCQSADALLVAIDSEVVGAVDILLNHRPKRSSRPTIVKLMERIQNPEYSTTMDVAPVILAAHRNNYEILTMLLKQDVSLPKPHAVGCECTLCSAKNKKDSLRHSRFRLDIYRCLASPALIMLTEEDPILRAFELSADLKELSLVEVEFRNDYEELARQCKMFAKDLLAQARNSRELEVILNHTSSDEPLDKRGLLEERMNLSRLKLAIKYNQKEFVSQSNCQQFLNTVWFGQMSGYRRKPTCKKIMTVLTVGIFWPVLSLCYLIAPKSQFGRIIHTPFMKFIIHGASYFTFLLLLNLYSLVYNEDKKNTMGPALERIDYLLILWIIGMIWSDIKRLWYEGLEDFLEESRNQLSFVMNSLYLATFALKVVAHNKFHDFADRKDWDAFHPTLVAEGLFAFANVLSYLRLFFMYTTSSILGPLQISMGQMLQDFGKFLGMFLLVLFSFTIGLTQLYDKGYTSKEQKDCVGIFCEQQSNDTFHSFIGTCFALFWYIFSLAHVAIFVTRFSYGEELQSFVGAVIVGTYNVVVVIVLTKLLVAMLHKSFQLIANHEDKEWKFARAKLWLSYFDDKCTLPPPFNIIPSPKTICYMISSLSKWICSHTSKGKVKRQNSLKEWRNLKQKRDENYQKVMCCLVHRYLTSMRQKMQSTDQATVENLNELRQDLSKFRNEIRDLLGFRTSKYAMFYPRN
Sequence of Short transient receptor potential channel 1 & 3/Stromal interaction molecule 1/Calcium release-activated calcium channel protein 1 (Homo sapiens) (Q13507 whole entry partner): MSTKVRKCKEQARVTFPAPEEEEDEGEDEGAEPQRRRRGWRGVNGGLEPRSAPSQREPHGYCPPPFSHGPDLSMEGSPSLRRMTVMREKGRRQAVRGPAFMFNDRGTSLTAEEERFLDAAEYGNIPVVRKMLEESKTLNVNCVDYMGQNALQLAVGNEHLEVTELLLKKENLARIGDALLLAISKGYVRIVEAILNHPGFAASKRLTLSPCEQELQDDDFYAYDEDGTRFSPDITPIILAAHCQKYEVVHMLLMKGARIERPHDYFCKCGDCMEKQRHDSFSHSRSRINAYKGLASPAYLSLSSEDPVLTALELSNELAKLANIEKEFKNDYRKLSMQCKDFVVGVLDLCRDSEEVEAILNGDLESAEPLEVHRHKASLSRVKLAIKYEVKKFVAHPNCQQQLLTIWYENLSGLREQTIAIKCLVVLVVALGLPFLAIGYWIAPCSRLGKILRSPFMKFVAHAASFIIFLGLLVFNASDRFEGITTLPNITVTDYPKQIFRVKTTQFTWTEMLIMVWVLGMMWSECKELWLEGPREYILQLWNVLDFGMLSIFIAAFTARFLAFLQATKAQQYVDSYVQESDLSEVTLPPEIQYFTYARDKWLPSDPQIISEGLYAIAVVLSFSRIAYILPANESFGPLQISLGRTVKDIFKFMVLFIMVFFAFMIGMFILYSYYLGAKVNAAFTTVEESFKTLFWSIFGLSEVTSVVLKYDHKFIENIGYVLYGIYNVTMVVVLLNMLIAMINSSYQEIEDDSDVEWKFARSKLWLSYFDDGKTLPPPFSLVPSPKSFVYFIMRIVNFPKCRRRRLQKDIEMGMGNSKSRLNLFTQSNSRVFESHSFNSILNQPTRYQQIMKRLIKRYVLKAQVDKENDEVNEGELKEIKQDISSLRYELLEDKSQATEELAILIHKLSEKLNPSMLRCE
Sequence of Short transient receptor potential channel 1 & 3/Stromal interaction molecule 1/Calcium release-activated calcium channel protein 1 (Homo sapiens) (Q13586 23-685 partner limits assumed): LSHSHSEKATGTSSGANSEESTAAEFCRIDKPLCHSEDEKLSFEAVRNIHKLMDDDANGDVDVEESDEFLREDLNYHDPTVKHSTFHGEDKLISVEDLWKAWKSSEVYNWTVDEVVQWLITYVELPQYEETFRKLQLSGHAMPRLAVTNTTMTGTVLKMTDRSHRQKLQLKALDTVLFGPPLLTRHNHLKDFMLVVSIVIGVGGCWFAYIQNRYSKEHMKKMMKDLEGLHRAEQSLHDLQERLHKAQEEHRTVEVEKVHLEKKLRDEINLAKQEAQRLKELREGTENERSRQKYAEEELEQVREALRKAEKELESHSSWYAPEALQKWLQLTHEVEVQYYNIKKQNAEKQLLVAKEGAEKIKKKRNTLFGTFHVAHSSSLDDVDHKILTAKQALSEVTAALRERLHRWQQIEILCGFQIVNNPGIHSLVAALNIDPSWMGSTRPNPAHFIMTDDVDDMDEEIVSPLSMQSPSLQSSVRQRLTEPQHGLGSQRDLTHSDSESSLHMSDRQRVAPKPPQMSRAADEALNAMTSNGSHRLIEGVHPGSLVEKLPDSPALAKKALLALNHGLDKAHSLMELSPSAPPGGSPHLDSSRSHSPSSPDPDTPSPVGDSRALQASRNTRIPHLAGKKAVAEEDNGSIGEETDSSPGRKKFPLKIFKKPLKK
Sequence of Short transient receptor potential channel 1 & 3/Stromal interaction molecule 1/Calcium release-activated calcium channel protein 1 (Homo sapiens) (Q96D31 whole entry): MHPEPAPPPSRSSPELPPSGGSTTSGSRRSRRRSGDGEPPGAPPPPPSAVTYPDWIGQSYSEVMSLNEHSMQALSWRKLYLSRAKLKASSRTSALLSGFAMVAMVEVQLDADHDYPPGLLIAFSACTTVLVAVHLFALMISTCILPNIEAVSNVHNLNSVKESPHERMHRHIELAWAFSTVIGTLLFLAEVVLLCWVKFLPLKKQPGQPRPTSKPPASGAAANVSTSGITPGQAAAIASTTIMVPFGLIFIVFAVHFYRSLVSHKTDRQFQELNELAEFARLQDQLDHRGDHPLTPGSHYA
Sequence of Short transient receptor potential channel 1 & 3/Stromal interaction molecule 1/Calcium release-activated calcium channel protein 1 (Q96D31 whole entry): as above
Sequence of Short transient receptor potential channel 1 & 3/Stromal interaction molecule 1/Calcium release-activated calcium channel protein 1 (Q13507 whole entry): as the sequence (Q13507 whole entry partner) above
Sequence of Short transient receptor potential channel 1 & 3/Stromal interaction molecule 1/Calcium release-activated calcium channel protein 1 (Q13586 whole entry): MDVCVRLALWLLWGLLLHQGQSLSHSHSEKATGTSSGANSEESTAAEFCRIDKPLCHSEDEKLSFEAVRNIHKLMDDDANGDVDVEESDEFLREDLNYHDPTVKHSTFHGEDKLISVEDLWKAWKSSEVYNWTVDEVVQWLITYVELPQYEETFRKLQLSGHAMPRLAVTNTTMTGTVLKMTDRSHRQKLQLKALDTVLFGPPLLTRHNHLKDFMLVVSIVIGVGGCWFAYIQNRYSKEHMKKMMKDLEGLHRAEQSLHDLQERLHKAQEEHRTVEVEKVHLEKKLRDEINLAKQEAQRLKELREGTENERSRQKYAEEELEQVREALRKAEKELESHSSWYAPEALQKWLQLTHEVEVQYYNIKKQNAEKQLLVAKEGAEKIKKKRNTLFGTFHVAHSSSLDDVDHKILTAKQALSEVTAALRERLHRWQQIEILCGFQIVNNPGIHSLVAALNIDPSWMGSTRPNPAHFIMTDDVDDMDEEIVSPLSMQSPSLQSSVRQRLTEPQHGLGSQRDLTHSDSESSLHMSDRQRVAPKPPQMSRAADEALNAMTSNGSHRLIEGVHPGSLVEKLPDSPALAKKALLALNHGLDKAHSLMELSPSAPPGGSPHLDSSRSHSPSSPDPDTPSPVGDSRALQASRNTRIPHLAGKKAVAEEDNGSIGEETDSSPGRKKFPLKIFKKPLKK
Sequence of Short transient receptor potential channel 1 & 3/Stromal interaction molecule 1/Calcium release-activated calcium channel protein 1 (P48995 whole entry): as the sequence (P48995 whole entry partner) above
Sequence of Transient receptor potential cation channel subfamily V member 1 (Homo sapiens) (Q8NER1 whole entry): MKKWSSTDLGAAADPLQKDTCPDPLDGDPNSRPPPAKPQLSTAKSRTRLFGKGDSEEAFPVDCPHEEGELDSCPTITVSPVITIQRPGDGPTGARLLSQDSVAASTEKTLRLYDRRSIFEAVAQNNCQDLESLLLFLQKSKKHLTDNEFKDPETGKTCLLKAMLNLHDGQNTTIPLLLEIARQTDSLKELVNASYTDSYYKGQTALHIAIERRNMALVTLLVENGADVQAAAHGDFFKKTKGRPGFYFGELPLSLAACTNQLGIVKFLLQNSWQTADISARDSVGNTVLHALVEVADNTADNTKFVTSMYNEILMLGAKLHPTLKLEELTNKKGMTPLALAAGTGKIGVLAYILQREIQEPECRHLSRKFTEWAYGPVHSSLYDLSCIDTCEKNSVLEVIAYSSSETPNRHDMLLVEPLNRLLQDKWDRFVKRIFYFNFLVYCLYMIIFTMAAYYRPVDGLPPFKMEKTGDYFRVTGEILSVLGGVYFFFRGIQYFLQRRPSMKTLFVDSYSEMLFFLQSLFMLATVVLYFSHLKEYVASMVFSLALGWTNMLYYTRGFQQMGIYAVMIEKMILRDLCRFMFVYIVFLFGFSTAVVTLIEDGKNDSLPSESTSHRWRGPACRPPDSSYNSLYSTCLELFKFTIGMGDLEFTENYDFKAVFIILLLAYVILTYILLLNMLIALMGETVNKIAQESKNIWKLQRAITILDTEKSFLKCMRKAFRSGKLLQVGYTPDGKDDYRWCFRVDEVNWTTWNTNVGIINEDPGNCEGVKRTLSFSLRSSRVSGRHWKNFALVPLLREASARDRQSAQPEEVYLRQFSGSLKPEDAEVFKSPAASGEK

For `CCCC(C)OC(=O)c1cnn(-c2ccc(-n3cc(-c4cccc(C(=O)O)c4)nn3)cc2)c1C(F)(F)F` (stereo unspecified), the Activity [1] was 17.5%, the IC50 [2] was 4.4 µM and the viability at 10 µM [3] was 93.6%. For the same molecule, the inhibition [4] was “inactive”, the inhibition [5] was “inactive” and the remaining at 0.5 h, 50 µM [6] was 97.8%. The Drug metabolism [7] was “Metabolite_Detected”, the Drug metabolism [8] was “Metabolite_Detected” and the remaining at 1 h, 50 µM [9] was 73.7%. For the same molecule, the Activity (Mus musculus [10]) was “Non-Toxic”, the Activity (Mus musculus [11]) was “Non-Toxic” and the Activity (Mus musculus [12]) was “Non-Toxic”. The Activity (Mus musculus [13]) was “Non-Toxic”, the Activity (Mus musculus [14]) was “Non-Toxic” and the Activity (Mus musculus [15]) was “Non-Toxic”. For the same molecule, the Activity (Mus musculus [16]) was “Non-Toxic”, the Activity (Mus musculus [17]) was “Non-Toxic” and the Activity (Mus musculus [18]) was “Non-Toxic”. It also gave a CL/F [19] of 283 mL/min/kg, a half-life [20] of 78 min and a Vd (Mus musculus [21]) of 32 L/kg. For the same molecule, the Cmax [22] was 640 ng/mL, the concentration [23] was 1200 nM and the Activity (Mus musculus [24]) was “Active”. The Activity (Mus musculus [25]) was “Active”, the Activity (Mus musculus [26]) was “Active” and the Drug metabolism [27] was “Metabolite_Notdetected”. The Activity (Mus musculus [28]) was “Non-Toxic”, the Drug metabolism [29] was “Metabolite_Detected” and the inhibition [30] was “inactive”. For the same molecule, the inhibition [31] was “inactive”.
